Measured values taken from ChEMBL document CHEMBL1121715, “New antiarrhythmic agents. 4. 1'-(Aminoalkyl)-1,2,3,4-tetrahydronaphthalene-1-spiro-3'-pyrrolidine-2',5'-dione derivatives” (J Med Chem, 1981).
“And” between values parts separate entries of the source, which are not always exact repeats. Equal entries are not always repeated.

Key:
Mus musculus [1] = test: Ataxia was measured in mice after sc administration at given dose; assay type: functional
Summary of the method: (§1)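 Mice in groups of 10 received drug sc in 0.9% saline and were watched 20 min for overt toxicity before chloroform exposure. At least three doses were given.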

Mus musculus [2] = organism: Mus musculus; test: Percentage toxicity measured as loss of righting reflex.; assay type: organism-based; conditions: in vivo
Summary of the method: (§2)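 Mice (groups of 10) were dosed sc with drug in 0.9% saline and watched for 20 min for overt toxicity (ataxia, convulsions, loss of righting reflex, death) before chloroform exposure.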

Mus musculus [3] = organism: Mus musculus; test: Percentage toxicity measured as convulsions.; assay type: organism-based; conditions: in vivo; summary of the method: as §2
Mus musculus [4] = test: Protection against chloroform induced arrhythmias was measured in mice after sc administration at given dose; assay type: functional
Summary of the method: (§3)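 Groups of 10 unanesthetized mice got sc injection of drug in 0.9% saline. After 20 min observation they were placed one by one in chloroform-vapor-saturated air. When breathing stopped, the thorax was opened and the heart inspected by eye; coordinated ventricular contractions counted as protected.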

[5] = Percentage toxicity measured as death of mice.; assay type: organism-based; parameters: concentration or dose not given beside the values; conditions: mouse, in vivo; read-out: Death
Mus musculus [6] = organism: Mus musculus; test: Percentage toxicity measured as ataxia.; assay type: organism-based; conditions: in vivo; summary of the method: as §2
Mus musculus [7] = test: Protection against chloroform induced arrhythmias in mice after subcutaneous administration at 100 mg/kg dose.; assay type: functional; summary of the method: as §3
Mus musculus [8] = test: Ataxia was measured in mice after sc administration at given dose.; assay type: functional; summary of the method: as §1
Mus musculus [9] = test: Protection against chloroform induced arrhythmias was measured in mice after sc administration at given dose.; assay type: functional; conditions: Mus musculus, sc; read-out: ED50; summary of the method: as §3
Canis familiaris [10] = test: Ventricular rate was measured in anesthetized dog at 0.016 dose; assay type: functional, Canis lupus familiaris, Heart; conditions: in the assay text read “unanesthetized dog” for “anesthetized dog”
Summary of the method: (§4)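 Adult female dogs (6.7–14.5 kg) had two-stage ligation of the left anterior descending coronary artery the day before testing. After control ventricular rate, % ectopic beats and mean arterial pressure were recorded, the drug (HCl salt, isotonic solution) was infused iv without anesthesia at 0.1, 0.5 or 1.0 (mg/kg)/min, mostly 0.5. Infusion continued until the arrhythmia was abolished or cardiovascular/CNS toxicity appeared. Cumulative dose is given in mmol/kg; toxicity included convulsion and P-R prolongation ≥25%.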

Canis familiaris [11] = organism: Canis familiaris; test: (§5) Maximum dose of the Compound; assay type: functional, Canis lupus familiaris; summary of the method: as §4
Canis familiaris [12] = organism: Canis familiaris; test: (§6) The dose at which toxicity was measured.; assay type: organism-based, Canis lupus familiaris; conditions: dog, in vivo; summary of the method: as §4
Canis familiaris [13] = organism: Canis familiaris; test: (§7) Toxicity of blood level was measured; assay type: organism-based, Canis lupus familiaris; conditions: dog, in vivo
Summary of the method: (§8)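 In coronary-ligated conscious dogs under iv infusion, blood was sampled at toxicity. Drug was extracted with methylene chloride at pH 10.3 (ammonium citrate/ammonia) with another analogue as internal standard, then derivatized with heptafluorobutyrylimidazole. Assay was GC-FID on 3% JXR, quantified from drug/internal standard peak-height ratio against standard curves; results in μmol/mL.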

[14] = Total body clearance was measured at given dose.; assay type: ADME, organism-based; conditions: in vivo
Summary of the method: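 Blood levels came from the iv-infused dogs, measured by GC-FID after methylene chloride extraction and heptafluorobutyryl derivatization with an internal standard. Total body clearance was total dose divided by the blood-level AUC (zero to infinity); volume of distribution was clearance divided by the elimination rate constant.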

[15] = Maximal concentration in dogs after intravenous administration; conditions: dog, in vivo
Canis familiaris [16] = test: as above; conditions: dog, in vivo
Canis familiaris [17] = organism: Canis familiaris; test: as §5; assay type: ADME, organism-based, Canis lupus familiaris; conditions: dog, in vivo; summary of the method: as §4
Canis familiaris [18] = test: Ventricular rate was measured in anesthetized dog at 0.047 dose; assay type: functional, Canis lupus familiaris, Heart; conditions: in the assay text read “unanesthetized dog” for “anesthetized dog”; summary of the method: as §4
Canis familiaris [19] = test: % ectopic beats was measured in anesthetized dog at 0.047 dose.; assay type: functional, Canis lupus familiaris, Heart; conditions: in the assay text read “unanesthetized” for “anesthetized”
Summary of the method: (§9)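 Adult female dogs (6.7–14.5 kg) had the left anterior descending coronary artery ligated in two stages the day before testing. Dogs were unanesthetized. Ectopic beats (% of ventricular rate) and mean arterial pressure were read at maximal antiarrhythmic effect against the cumulative dose.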

Canis familiaris [20] = test: Blood level was measured in anesthetized 0.047 at given dose.; assay type: functional, Canis lupus familiaris; conditions: in the assay text read “unanesthetized” for “anesthetized”
Summary of the method: (§10)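 Blood was sampled from unanesthetized dogs with coronary-ligation arrhythmias during iv drug infusion. Each 1 mL sample was mixed with internal standard and pH 10.3 ammonium citrate/ammonia buffer and extracted into methylene chloride. The extract was dried at 50 °C and derivatized with heptafluorobutyrylimidazole. Analysis was by GC with flame-ionization detection (3% JXR column, 220 °C). Concentration came from the drug/internal standard peak-height ratio against standard curves.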

Canis familiaris [21] = test: % ectopic beats was measured in anesthetized dog at 0.016 dose.; assay type: functional, Canis lupus familiaris, Heart; conditions: in the assay text read “unanesthetized” for “anesthetized”; summary of the method: as §9
Canis familiaris [22] = test: Blood level was measured in anesthetized dog at 0.016d ose.; assay type: functional, Canis lupus familiaris; conditions: in the assay text read “unanesthetized” for “anesthetized”; summary of the method: as §10
Canis familiaris [23] = test: MABP value was measured in anesthetized dog at 0.016 dose.; assay type: functional, Canis lupus familiaris; conditions: in the assay text read “unanesthetized dog” for “anesthetized dog”; summary of the method: as §9
[24] = Volume of distribution was measured at given dose of 81 umol/kg; assay type: ADME, organism-based; conditions: in vivo
Summary of the method: (§11)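 In dogs given iv infusions, blood samples were alkaline-extracted (pH 10.3) into methylene chloride and derivatized with heptafluorobutyrylimidazole. Concentrations were measured by GC-FID against an internal standard using standard curves. Clearance was total dose ÷ blood-level AUC (zero to infinity), and volume of distribution was clearance ÷ elimination rate constant.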

[25] = Volume of distribution was measured at given dose of 34 umol/kg; assay type: ADME, organism-based; conditions: in vivo; summary of the method: as §11
[26] = Maximal concentration in dogs after 34 umol/kg intravenous dose; conditions: dog, in vivo
[27] = Volume of distribution was measured at given dose of 43 umol/kg; assay type: ADME, organism-based; conditions: in vivo; summary of the method: as §11
Canis familiaris [28] = organism: Canis familiaris; test: as §6; assay type: organism-based, Canis lupus familiaris; conditions: dog, in vivo; summary of the method: as §4; remark: listed apart in the source
Canis familiaris [29] = test: MABP value was measured in anesthetized dog at 0.047 dose.; assay type: functional, Canis lupus familiaris; conditions: in the assay text read “unanesthetized dog” for “anesthetized dog”; summary of the method: as §4
Canis familiaris [30] = organism: Canis familiaris; test: as §7; assay type: organism-based, Canis lupus familiaris; conditions: dog, in vivo; summary of the method: as §8; remark: listed apart in the source

## CCN(CC)C(C)CCN1C(=O)CC2(CCCc3ccc(O)cc32)C1=O (stereo not drawn)
Mus musculus [1]
  ED50: 80 µmol/kg
Mus musculus [2]
  Loss of righting reflex: 100%
Mus musculus [3]
  Convulsion: 100%
Mus musculus [4]
  ED50: 80 µmol/kg
[5]
  mortality: 20%
Mus musculus [6]
  Ataxia: 100%
Mus musculus [7]
  Protection: 80%

## CCCC1(c2ccccc2)CC(=O)N(CCN(C)C)C1=O (stereo not drawn)
Mus musculus [8]
  ED50: 270 µmol/kg
Mus musculus [9]
  ED50: 390 µmol/kg
Mus musculus [2]
  Loss of righting reflex: 0%
Mus musculus [3]
  Convulsion: 0%
[5]
  mortality: 0%
Mus musculus [6]
  Ataxia: 100%
Mus musculus [7]
  Protection: 40%

## CCN(CC)CCCCN1C(=O)CC2(CCCc3ccc(OC)cc32)C1=O (stereo not drawn)
Canis familiaris [10]
  Ventricular rate: 147 beats min-1
Canis familiaris [11]
  Dose: 81 µM/kg and 43 µM/kg
Canis familiaris [12]
  Cumulative dose: 0.081
Canis familiaris [13]
  Blood level: 18 µM
[14]
  ClB: 8.22 mL/min/kg and 12.8 mL/min/kg
[14]; ClB
  clearance: 10.4 mL/min/kg
[15]
  Cmax: 29 µM
Canis familiaris [16]
  Cmax: 20 µM
Canis familiaris [17]
  Dose: 34 µM/kg
Canis familiaris [18]
  Ventricular rate: 165 beats min-1
Canis familiaris [19]
  Etopic beats: 0%
Mus musculus [9]
  ED50: 130 µmol/kg
Canis familiaris [20]
  Blood level: 0.02 uM ml-1
Canis familiaris [21]
  Etopic beats: 1%
Mus musculus [2]
  Loss of righting reflex: 0%
Canis familiaris [22]
  Blood level: 0.011 uM ml-1
Mus musculus [3]
  Convulsion: 0%
[5]
  mortality: 0%
Canis familiaris [23]
  MABP: 95 mmHg
[24]
  Vd: 3.41 L/kg
[25]
  Vd: 2.64 L/kg
[26]
  Cmax: 12 µM
[27]
  Vd: 2.47 L/kg
Canis familiaris [28]
  Cumulative dose: 0.02
Canis familiaris [29]
  MABP: 100 mmHg
Mus musculus [6]
  Ataxia: 0%
Mus musculus [7]
  Protection: 80%
Canis familiaris [30]
  Blood level: 0.029 uM ml-1

## CCN(CC)CCCN1C(=O)CC2(CCCc3ccc(OC(C)C)cc32)C1=O (stereo not drawn)
Mus musculus [1]
  ED50: 110 µmol/kg
Mus musculus [2]
  Loss of righting reflex: 0%
Mus musculus [3]
  Convulsion: 100%
Mus musculus [4]
  ED50: 140 µmol/kg
[5]
  mortality: 0%
Mus musculus [6]
  Ataxia: 100%
Mus musculus [7]
  Protection: 90%

## CCN(CC)CCCN1C(=O)CC2(CCCc3ccc(Cl)cc32)C1=O (stereo not drawn)
Mus musculus [1]
  ED50: 110 µmol/kg
Mus musculus [2]
  Loss of righting reflex: 0%
Mus musculus [3]
  Convulsion: 0%
Mus musculus [4]
  ED50: 160 µmol/kg
[5]
  mortality: 0%
Mus musculus [6]
  Ataxia: 100%
Mus musculus [7]
  Protection: 90%

## CN(CCO)CCCN1C(=O)CC2(CCCc3ccccc32)C1=O (stereo not drawn)
Mus musculus [1]
  ED50: 760 µmol/kg
Mus musculus [2]
  Loss of righting reflex: 0%
Mus musculus [3]
  Convulsion: 0%
Mus musculus [4]
  ED50: 560 µmol/kg
[5]
  mortality: 0%
Mus musculus [6]
  Ataxia: 0%
Mus musculus [7]
  Protection: 30%
